# Measured values from ChEMBL document CHEMBL1142852, “A series of 5-(5,6)-dihydrouracil substituted 8-hydroxy-[1,6]naphthyridine-7-carboxylic acid 4-fluorobenzylamide inhibitors of HIV-1 integrase and viral replication in cells” (Bioorg Med Chem Lett, 2005).
# pIC50: −log10 of the molar value.
# Experiments:
# [1] = system: Human immunodeficiency virus; assay: Antiviral activity in presence of 10% FBS against HIV-1 replication in cells; assay type: functional, Human immunodeficiency virus 1; settings: read-out: CIC95
# [2] = system: Human immunodeficiency virus; assay: Antiviral activity in presence of 50% NHS against HIV-1 replication in cells; assay type: functional, Human immunodeficiency virus 1; settings: read-out: CIC95
# [3] = molecular target: Human immunodeficiency virus type 1 integrase (Human immunodeficiency virus 1, UniProt Q7ZJM1); assay: Inhibition of strand transfer for HIV-1 integrase
# [4] = Human plasma albumin binding in pH 7.4 at RT; assay type: ADME, cell-free
# Procedure, shortened: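 Binding to human plasma protein, mainly albumin, was measured by analytical HPLC with UV detection. The assay ran in pH 7.4 buffer at room temperature, and the result was reported as percent protein bound.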
# Chain of Human immunodeficiency virus type 1 integrase (Q7ZJM1 whole entry): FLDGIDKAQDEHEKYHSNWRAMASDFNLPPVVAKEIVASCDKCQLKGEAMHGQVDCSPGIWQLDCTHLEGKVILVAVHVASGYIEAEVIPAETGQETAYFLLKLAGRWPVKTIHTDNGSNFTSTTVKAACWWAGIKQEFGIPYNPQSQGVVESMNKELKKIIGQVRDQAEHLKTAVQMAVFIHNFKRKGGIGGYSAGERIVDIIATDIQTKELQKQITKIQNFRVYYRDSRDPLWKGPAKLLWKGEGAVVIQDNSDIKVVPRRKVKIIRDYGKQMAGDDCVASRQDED
compound,measurement,setting,value
CN1C(=O)NC(=O)CC1c1nc(C(=O)NCc2ccc(F)cc2)c(O)c2ncccc12 (racemic),IC95,[1]; Human immunodeficiency virus 1,15.6 nM
same,IC95,[2]; Human immunodeficiency virus 1,15.6 nM
same,pIC50,[3],7.90
"CN1C(=O)CC(c2nc(C(=O)NCc3ccc(F)cc3)c(O)c3ncccc23)N(C)C1=O (single isomer, unassigned; (+))",IC95,[1],41.7 nM
same,Activity,[4],96%
same,IC95,[2],166.7 nM
same,pIC50,[3],7.95
"CN1C(=O)CC(c2nc(C(=O)NCc3ccc(F)cc3)c(O)c3ncccc23)N(C)C1=O (single isomer, unassigned; (-))",IC95,[1],20.1 nM
same,Activity,[4],95%
same,IC95,[2],40.2 nM
same,pIC50,[3],7.46
"O=C1CC(c2nc(C(=O)NCc3ccc(F)cc3)c(O)c3ncccc23)NC(=O)N1 (single isomer, unassigned; (-))",IC95,[1],125 nM
same,IC95,[2],125 nM
same,pIC50,[3],7.88
CN1C(=O)CC(c2nc(C(=O)NCc3ccc(F)cc3)c(O)c3ncccc23)N(C)C1=O (stereo in doubt; 14),IC95,[1],250 nM
same,Activity,[4],97.8%
same,IC95,[2],1000 nM
same,pIC50,[3],7.56
O=C(NCc1ccc(F)cc1)c1ncc2cccnc2c1O,IC95,[1]; Human immunodeficiency virus 1,1250 nM
same,Activity,[4],99.2%
same,IC95,[2]; Human immunodeficiency virus 1,5000 nM
same,pIC50,[3],7.48
CN1C(=O)CC(c2nc(C(=O)NCc3ccc(F)cc3)c(O)c3ncccc23)N(C)C1=O (racemic),IC95,[1],18.6 nM
same,Activity,[4],94.3%
same,IC95,[2],60.7 nM
same,pIC50,[3],8.06
"O=C1CC(c2nc(C(=O)NCc3ccc(F)cc3)c(O)c3ncccc23)NC(=O)N1 (single isomer, unassigned; (+))",IC95,[1],93.8 nM
same,IC95,[2],93.8 nM
same,pIC50,[3],7.96
CN1C(=O)CC(c2nc(C(=O)NCc3ccc(F)cc3)c(O)c3ncccc23)NC1=O (racemic),IC95,[1]; Human immunodeficiency virus 1,31.3 nM
same,IC95,[2]; Human immunodeficiency virus 1,62.5 nM
same,pIC50,[3],7.89
O=C1CC(c2nc(C(=O)NCc3ccc(F)cc3)c(O)c3ncccc23)NC(=O)N1 (racemic),IC95,[1],53.7 nM
same,Activity,[4],92.1%
same,IC95,[2],55.7 nM
same,pIC50,[3],8.00
